Screening results as filed in PubChem.
Shown are actives, neighbours in structure and some others; about 3% of the full set was active somewhere.
Cneo AK release: Cryptococcus neoformans lysis via adenylate kinase release | C. neoformans lysis, adenylate kinase release luminescence, 4 h; normalised: neutral wells 0, clomiphene wells 100 | actives 0.2% (n = 360,000) | lysis activity, % at 15 µM;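 active = mean lysis activity across replicates of at least 80%, whatever share of replicates individually reach that level; inactive = mean lysis activity below 80%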
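Test system: log-phase Cryptococcus neoformans yeast cells; Quantity: yeast cell density of 5 × 10^6 cells/mL; Buffer or medium: YPD; Doses: single compound concentration per well; Timing: 4 h at 37 °C static, read 1 h later; Measured by: AK luminescence; Read-out basis: lysis from increased AK signal; Control set: Clomiphene as positive control.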
SIRT5 inh: blocks human SIRT5 desuccinylation of peptide; Q9NXA8; Purified SirT5, succinyl-peptide AMC, trypsin-coupled fluorescence; inhibition, % at 15 µM; actives 1.1% (n = 330,000); AID 652115; in the data active = inhibition above about 15%
Target sequence (Q9NXA8 whole entry, looked up): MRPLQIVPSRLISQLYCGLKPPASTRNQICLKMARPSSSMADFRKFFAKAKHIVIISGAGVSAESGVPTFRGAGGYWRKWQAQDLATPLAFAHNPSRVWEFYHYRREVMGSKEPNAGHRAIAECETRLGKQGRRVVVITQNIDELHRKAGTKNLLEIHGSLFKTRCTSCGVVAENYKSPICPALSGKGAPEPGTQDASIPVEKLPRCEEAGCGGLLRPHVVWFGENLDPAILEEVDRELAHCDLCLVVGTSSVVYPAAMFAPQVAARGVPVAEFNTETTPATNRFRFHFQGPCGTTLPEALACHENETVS
PGC1a acetyl inh: PGC1a acetylation modulation, inhibitor mode; U2OS PGC1a acetylation, AlphaScreen anti-acetyl-lysine; with virally co-expressed GCN5 acetyltransferase; inhibition, % at 15.6 µM; actives 0.17% (n = 350,000);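 active = every replicate shows inhibition of at least 40%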;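 note: 0% = neutral control wells and 100% = positive control wells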
Statin myotox sup: suppression of simvastatin myotoxicity; C2C12 myotubes + simvastatin, ATP luminescence, 48 h; scaled: DMSO 0, geranylgeraniol control 100; rescue of ATP level, % at 7.49 µM; actives 0.78% (n = 330,000); AID 602340;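 active = mean ATP rescue above about 67%, or every replicate alone reaching that limit, limit read from the data, passing the limit was not always enough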;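 note: myotubes were challenged with 10 µM simvastatin during compound exposure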
rRNA inh HTS: inhibits bacterial ribosomal RNA function over humanized ribosomes; E. coli WT GFP vs humanized-ribosome RFP mutants, fluorescence, 24 h; active compounds read low; DMSO median 0, no signal -100; GFP signal change (wild-type ribosome), % (test concentration not listed); actives 1.6% (n = 350,000);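 active = significant combined selectivity score with lowered wild-type GFP, culture density cut under 30%, mutant RFP and density less affected; inactive = any of these conditions unmet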
S100A4 MyoIIA: blocks human S100A4 binding to myosin IIA peptide; P26447; S100A4/TAMRA-MyoIIA peptide fluorescence polarization; inhibition, % at 10.7 µM; actives 0.14% (n = 360,000);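 active = mean inhibition of at least 70% across replicates, with every replicate also reaching that level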
Target sequence (P26447 whole entry, looked up): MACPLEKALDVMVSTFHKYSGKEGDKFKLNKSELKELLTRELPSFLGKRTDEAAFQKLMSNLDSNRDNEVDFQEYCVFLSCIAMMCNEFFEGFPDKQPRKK
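Material: human S100A4 monomer with TAMRA-labelled myosin IIA peptide; buffer or medium: HEPES pH 7.2 with CaCl2, KCl, NaCl, DTT, Triton; compound dosing: one concentration per compound; schedule: 5 min incubation before reading; benchmarks: neutral control DMSO, positive control TFP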
The depositor's hits bear a star; . = not tested or not shown; ! = a repeat was not active.

SMILES | Cneo AK release | SIRT5 inh | PGC1a acetyl inh | Statin myotox sup | rRNA inh HTS | S100A4 MyoIIA
C[C@@H]1CN([C@@H](C)CO)C(=O)c2cc(NC(=O)C3CC3)ccc2O[C@H]1CN(C)S(=O)(=O)c1cn(C)cn1 | -1 | -2 | 15 | 9 | 1 | -32
CC(=O)N(C)C[C@H]1Oc2ncc(C#CCC3CCCC3)cc2C(=O)N([C@H](C)CO)C[C@@H]1C | 5 | 0 | 1 | 6 | -3 | -3
O=C1c2ccccc2NC2(CCCCC2)N1c1ccc(O)cc1 | 4 | . | -2 | 137* | . | .
Cn1cnc(S(=O)(=O)N2CC[C@@H]3[C@@H](CO)Nc4ccc(C#Cc5ccccc5F)cc4[C@@H]32)c1 | . | 0 | -7 | . | 5 | 31
COc1ccc2c3c([nH]c2c1)[C@@H](CO)N(C(=O)C1CCOCC1)CC31CCN(Cc2cccc(F)c2)CC1 | . | . | . | . | 2 | .
C[C@H](CO)N1C[C@H](C)[C@@H](CN(C)C(=O)Nc2ccccc2)Oc2ccc(NS(=O)(=O)c3cccs3)cc2C1=O | . | -4 | 11 | . | 1 | -7
Cc1c(Cc2ccccc2)c(=O)oc2c(C)c(OC(C)C(=O)NCC3CCC(C(=O)O)CC3)ccc12 (centres undefined) | -4 | -14 | -5 | 8 | -21* | -8
Cc1nc(C(=O)NNC(=O)c2ccc(Cl)cc2)c(C(F)(F)F)o1 | -1 | -5 | 14 | . | -30* | -8
CCOC(=O)C1=Nc2cccc3c(O)ccc1c23 | . | . | . | . | . | 17
Clc1cccc(Cc2c(-c3cccc(Cl)c3)nc3ccc(Br)cn23)c1 | 0 | . | -8 | -2 | -23* | -7
COc1ccc(C#Cc2ccc3c(c2)O[C@@H](CN(C)C(=O)Nc2cccc(OC)c2)[C@H](C)CN([C@@H](C)CO)S3(=O)=O)cc1 | 2 | 16*! | -14 | -42 | 20 | -3
CCOC(=O)Nc1ccc2nc3n(c(=O)c2c1)CCCCC3 | . | -4 | 10 | . | 9 | 8
Cc1cccc(-c2cc3nc4c(c(N5CCC6(CC5)OCCO6)n3n2)CCCC4)c1 | -1 | -4 | 5 | -5 | 9 | 1
c1ccc(Nc2nc(-c3cccs3)cs2)nc1 | -4 | . | -2 | 148* | . | .
Cc1ccc(S(=O)(=O)NNC(=O)c2c(O)c3ccccc3[nH]c2=O)cc1 | 2 | 17* | -13 | 5 | 3 | -4
COc1ccc(NC(=O)N(C)C[C@H]2Oc3ccc(NS(=O)(=O)c4ccc(OC)cc4)cc3CC(=O)N([C@@H](C)CO)C[C@H]2C)cc1 | 1 | -2 | -17 | 5 | 2 | -14
Fc1ccc(-n2cc(-c3ccccc3)[n+]3c2SCC3)cc1 | . | -7 | -18 | . | 18 | -10
CN1[C@@H]2Cn3c(ccc(C4=CCCC4)c3=O)[C@H]1[C@@H](C(=O)N1CCOCC1)[C@@H]2CO | -1 | -5 | . | -10 | 3 | -1
COc1ccc(S(=O)(=O)N(C)C[C@H]2OCCCC[C@H](C)Oc3ccc(NC(=O)Nc4ccc(F)cc4)cc3C(=O)N([C@H](C)CO)C[C@@H]2C)cc1 | 37 | 17* | 11 | 2 | -3 | -19
C=CCn1c(COc2cccc3cccnc23)nnc1SCC(=O)O | -3 | . | -6 | 105* | . | .
COC(=O)c1ccc2nc(-c3ccccc3)c(Cc3ccc(C)cc3)n2c1 | . | -6 | . | . | -27* | -6
CNC[C@H]1Oc2ccc(N(C)C)cc2CC(=O)N(C)C[C@H]1C | . | . | . | . | 2 | .
CCOC(=O)C1=NN(C(=O)COc2ccccc2)C(O)(c2ccc(Cl)cc2)C1 (centres undefined) | . | -4 | . | . | -12 | 6
Cc1nnn(C23CC4CC(CC(CC(=O)Nc5ccc(C)c(C)c5)(C4)C2)C3)n1 | -2 | -2 | . | . | -19* | 26
COc1ccc(NS(=O)(=O)c2ccc(Cl)c(NC(=O)c3ccccc3F)c2)cc1 | -1 | . | -9 | -13 | -13* | -2
SMILES | Cneo AK release | SIRT5 inh | PGC1a acetyl inh | Statin myotox sup | rRNA inh HTS | S100A4 MyoIIA
O=C(CN1CCOCC1)NCC[C@H]1CC[C@@H](NC(=O)Nc2ccc(C(F)(F)F)cc2)[C@@H](CO)O1 | -2 | -2 | 10 | -1 | 1 | -11
CC(C)NC(=O)Nc1ccc2c(c1)C(=O)N([C@@H](C)CO)C[C@@H](C)[C@@H](CN(C)C(=O)NC1CCCCC1)OCCCC[C@H](C)O2 | 92* | 5 | 5 | . | -3 | 3
Cc1nc2sc(C(c3ccccc3)N3CC(C)OC(C)C3)c(O)n2n1 (centres undefined) | 0 | . | 0 | 2 | . | .
Cc1cc2c(sc3c(C)ccc(C)c32)c(C)n1 | 3 | -1 | 2 | . | -35* | 0
C[C@@H]1CCCCO[C@@H](CN(C)C(=O)C2CCCCC2)[C@@H](C)CN([C@H](C)CO)C(=O)c2cc(NC(=O)c3ccncc3)ccc2O1 | -6 | 13 | -1 | 9 | 1 | -13
COc1ccc2nc3cc(Cl)ccc3c(Nc3cc(CN4CCCC4)c(O)c(CN4CCCC4)c3)c2n1 | 0 | -3 | 72* | 17 | . | 2
O=C(NCC[C@@H]1CC[C@@H](NS(=O)(=O)c2ccc(Cl)cc2)[C@H](CO)O1)c1ccccc1F | -2 | 18* | -5 | -4 | -2 | 11
CCCNC(=O)N[C@H]1CC[C@H](CCn2cc(C3CC3)nn2)O[C@@H]1CO | 54 | 1 | 15 | -3 | 3 | -3
CCCNC(=O)CC(NS(=O)(=O)c1ccc(OC)cc1)c1ccco1 (centres undefined) | . | 1 | 10 | . | 12 | 5
Cc1noc(C)c1S(=O)(=O)Nc1ccc2c(c1)C(=O)N([C@H](C)CO)C[C@H](C)[C@@H](CN(C)C(=O)c1ccccc1)OCCCC[C@H](C)O2 | -5 | 1 | -1 | . | 0 | -3
C[C@@H]1CN([C@H](C)CO)C(=O)c2cc(NC(=O)Cn3cnnn3)ccc2O[C@H]1CN(C)C(=O)Nc1ccc(F)cc1 | -1 | 0 | 6 | -18 | 5 | -25
CO[C@@H]1CN(C)C(=O)c2ccc(NC(=O)c3ccc4c(c3)OCO4)cc2OC[C@H](C)N(CCC(F)(F)F)C[C@H]1C | -4 | 16* | -13 | 1 | -7 | -2
COc1ccc(C#Cc2ccc3c(c2)O[C@@H](CN(C)C(=O)Nc2cccc(OC)c2)[C@@H](C)CN([C@H](C)CO)S3(=O)=O)cc1 | 80 | 8 | -18 | -73 | 2 | -3
O=C(NNC(=S)NC1CCCCC1)c1sc2ccccc2c1Cl | . | -2 | 5 | . | -20* | 0
CN(CC(=O)Nc1ccc(Cl)cc1)CC(=O)Nc1cc(Cl)ccc1C#N | 0 | -6 | -9 | 36 | -38* | -12
